pIC50: −log10 of the molar value.

This note sets out measurements from ChEMBL document CHEMBL3621160, “Pseudosaccharin amines as potent and selective KV1.5 blockers” (Bioorg Med Chem Lett, 2015).

For data set [1], the system named is Rattus norvegicus. The experiment in a line: Toxicity in rat assessed as increase in blood pressure at 3 mg/kg, iv administered as infusion for 5 mins. The data set is classed as organism-based. As to conditions: in vivo. A digest of the protocol: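 Rats were dosed at 3 mg/Kg. QT interval on ECG, mean blood pressure (% change) and plasma concentration were measured. Values are means of 2-4 experiments.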

Data set [2] in a line: Metabolic stability in rat liver microsomes assessed as compound remaining at 3 uM after 10 mins. It is filed as ADME. As to conditions: read-out: Stability. The gist of the method: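 Parent compound at 3 µM was incubated 10 min in human, rat or mouse liver microsomes with appropriate co-factors. Read-out is percent of parent remaining.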
Data set [3] concerns the target 5-hydroxytryptamine receptor 4 (Cavia porcellus) (UniProt O70528). The experiment in a line: Inhibition of guinea pig 5-HT4 receptor at 10 uM relative to control. A digest of the protocol: (§1)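 Screening panel of over 37 receptors and enzymes relevant to cardiovascular effects or toxicity. Each target was tested at a single concentration of 10 µM, with % activity reported.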

The target of data set [4] is Androgen receptor (Rattus norvegicus) (UniProt P15207). The data set is described as follows: Inhibition of rat testosterone receptor at 10 uM relative to control. A digest of the protocol:
as §1

In data set [5] the target is Sodium-dependent dopamine transporter (Homo sapiens) (UniProt Q01959). The data set is described as follows: Inhibition of human DAT at 10 uM relative to control. A digest of the protocol:
as §1

Data set [6] deals with Potassium voltage-gated channel subfamily A member 5 (Homo sapiens, UniProt P22460). The experiment in a line: Inhibition of human KV1.5 expressed in mouse L929 cells assessed as decrease in ultrarapid potassium current amplitude. It is filed as cell-based. A digest of the protocol:
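Potassium current block was measured in mouse fibroblast L929 cells expressing human KV1.5. IC50 values are means of 2-4 experiments.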

The target of data set [7] is D(2) dopamine receptor (Homo sapiens) (UniProt P14416). The data set is described as follows: Inhibition of human dopamine D2S receptor at 10 uM relative to control. The gist of the method:
as §1

Data set [8] can be described thus: Half life in rat at 2 mg/kg administered as intra-arterial infusion for 10 mins and 5 mg/kg, po. The data set is classed as ADME, organism-based. The settings on record: in vivo. The gist of the method:
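Rats (3 per compound) received intra-arterial infusion over 10 min or oral gavage. Vehicle for both routes was 40% PEG 400, 40% water and 20% ethanol. Values are means of 3 animals.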

The target of data set [9] is 5-hydroxytryptamine receptor 2B (Homo sapiens) (UniProt P41595). The data set is described as follows: Inhibition of human 5HT-2B receptor at 10 uM relative to control. A digest of the protocol:
as §1

For data set [10], the target named is Adrenergic receptor beta (Rattus norvegicus) (UniProt P18090+P10608+P26255). The experiment in a line: Inhibition of rat beta adrenergic receptor at 10 uM relative to control. A digest of the protocol: as §1
In data set [11] the target is Sodium-dependent noradrenaline transporter (Homo sapiens) (UniProt P23975). The experiment in a line: Inhibition of human NET at 10 uM relative to control. The gist of the method: as §1
The test system of data set [12] is Rattus norvegicus. The data set is described as follows: Induction of QT interval prolongation in rat at 3 mg/kg, iv administered as infusion for 5 mins by ECG analysis. The data set is classed as functional. The gist of the method: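 Rats were dosed at 3 mg/Kg. Block of IKur was read as the percent change in the ECG QT interval; mean blood pressure and plasma concentration were recorded alongside. Values are means of 2-4 experiments.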

Data set [13] deals with Oryctolagus cuniculus. The experiment in a line: Toxicity in rabbit assessed as increase in blood pressure at 0.3 to 3 mg/kg. It is filed as organism-based. The settings on record: in vivo. The gist of the method: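 Rabbits were dosed at 0.3, 1.0 and 3.0 mg/Kg. Effective refractory period was measured in atrium and ventricle, and blood pressure was recorded. The plasma concentration giving 20% atrial ERP prolongation (EC20) was calculated.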

Data set [14] addresses Somatostatin receptor type 2 (Homo sapiens) (UniProt P30874). The experiment in a line: Inhibition of human SS2 receptor at 10 uM relative to control. The gist of the method: as §1
The species named for data set [15] is Rattus norvegicus. The experiment in a line: Inhibition of rat choline transporter at 10 uM relative to control. A digest of the protocol:
(§2)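 Single-concentration screen at 10 µM across a panel of over 37 receptors and enzymes linked to cardiovascular effects or toxicity. Read-out is percent activity.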

The target in data set [16] is Adrenergic receptor alpha-1 (Rattus norvegicus) (UniProt P15823+P23944+P43140). The experiment in a line: Inhibition of rat alpha-1 adrenergic receptor at 10 uM relative to control. A digest of the protocol:
as §1

Data set [17] concerns the target 5-hydroxytryptamine receptor 1B (Rattus norvegicus) (UniProt P28564). The experiment in a line: Inhibition of rat 5HT-1B receptor at 10 uM relative to control. A digest of the protocol: as §1
The species entered for data set [18] is Oryctolagus cuniculus. The experiment in a line: Toxicity in rabbit assessed as increase in gastrointestinal motility. The data set is classed as organism-based. The settings on record: in vivo.
Data set [19] concerns the target Melanocyte-stimulating hormone receptor (Homo sapiens) (UniProt Q01726). The experiment in a line: Inhibition of human MC1 receptor at 10 uM relative to control. The gist of the method:
as §1

The target of data set [20] is B1 bradykinin receptor (Homo sapiens) (UniProt P46663). The data set is described as follows: Inhibition of human bradykinin B1 receptor at 10 uM relative to control. A digest of the protocol:
as §1

Data set [21] addresses Mineralocorticoid receptor (Rattus norvegicus) (UniProt P22199). The experiment in a line: Inhibition of rat aldosterone receptor at 10 uM relative to control. A digest of the protocol: as §1
For data set [22], the target named is Cannabinoid receptor 1 (Homo sapiens) (UniProt P21554). The data set is described as follows: Inhibition of human CB1 receptor at 10 uM relative to control. A digest of the protocol: as §1
For data set [23], the target named is Calcitonin receptor (Homo sapiens) (UniProt P30988). The data set is described as follows: Inhibition of human calcitonin receptor at 10 uM relative to control. A digest of the protocol:
as §1

Data set [24] has as its target Neuropeptide Y receptor type 1 (Homo sapiens) (UniProt P25929). The data set is described as follows: Inhibition of human NPY1-R at 10 uM relative to control. A digest of the protocol:
as §1

Data set [25] has as its target Adenosine receptor A3 (Homo sapiens) (UniProt P0DMS8). The experiment in a line: Inhibition of human adenosine A3 receptor at 10 uM relative to control. A digest of the protocol:
as §2

Sequence of D(2) dopamine receptor (Homo sapiens) (P14416 whole entry): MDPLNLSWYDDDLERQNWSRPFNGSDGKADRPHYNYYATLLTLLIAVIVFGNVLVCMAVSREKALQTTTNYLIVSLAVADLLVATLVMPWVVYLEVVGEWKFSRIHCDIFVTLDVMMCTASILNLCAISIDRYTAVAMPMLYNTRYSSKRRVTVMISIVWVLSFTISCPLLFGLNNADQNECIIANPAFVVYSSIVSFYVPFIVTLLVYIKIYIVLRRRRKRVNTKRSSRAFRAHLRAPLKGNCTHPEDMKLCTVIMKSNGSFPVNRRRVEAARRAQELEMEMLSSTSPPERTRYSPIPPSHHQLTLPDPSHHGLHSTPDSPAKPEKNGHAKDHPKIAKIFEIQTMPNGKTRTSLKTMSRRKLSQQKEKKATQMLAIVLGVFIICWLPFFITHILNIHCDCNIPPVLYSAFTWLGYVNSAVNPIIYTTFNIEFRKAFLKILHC
Sequence of Sodium-dependent noradrenaline transporter (Homo sapiens) (P23975 whole entry, the tested form may be a part): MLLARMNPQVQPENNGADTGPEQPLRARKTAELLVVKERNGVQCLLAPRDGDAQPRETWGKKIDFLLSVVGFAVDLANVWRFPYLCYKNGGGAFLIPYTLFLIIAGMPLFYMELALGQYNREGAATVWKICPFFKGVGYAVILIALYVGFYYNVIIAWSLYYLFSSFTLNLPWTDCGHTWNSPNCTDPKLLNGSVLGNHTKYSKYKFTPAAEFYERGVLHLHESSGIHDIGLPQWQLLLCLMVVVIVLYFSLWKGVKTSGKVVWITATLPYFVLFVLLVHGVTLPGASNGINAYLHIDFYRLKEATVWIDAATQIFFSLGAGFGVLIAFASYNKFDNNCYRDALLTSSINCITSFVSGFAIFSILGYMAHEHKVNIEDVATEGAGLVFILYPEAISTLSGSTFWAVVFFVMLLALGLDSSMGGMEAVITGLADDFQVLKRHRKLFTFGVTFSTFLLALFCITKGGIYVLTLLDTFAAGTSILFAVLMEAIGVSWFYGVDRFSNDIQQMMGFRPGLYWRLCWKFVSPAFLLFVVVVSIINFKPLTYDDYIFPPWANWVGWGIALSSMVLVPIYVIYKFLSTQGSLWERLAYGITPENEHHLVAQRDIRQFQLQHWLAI
Sequence of Sodium-dependent dopamine transporter (Homo sapiens) (Q01959 whole entry): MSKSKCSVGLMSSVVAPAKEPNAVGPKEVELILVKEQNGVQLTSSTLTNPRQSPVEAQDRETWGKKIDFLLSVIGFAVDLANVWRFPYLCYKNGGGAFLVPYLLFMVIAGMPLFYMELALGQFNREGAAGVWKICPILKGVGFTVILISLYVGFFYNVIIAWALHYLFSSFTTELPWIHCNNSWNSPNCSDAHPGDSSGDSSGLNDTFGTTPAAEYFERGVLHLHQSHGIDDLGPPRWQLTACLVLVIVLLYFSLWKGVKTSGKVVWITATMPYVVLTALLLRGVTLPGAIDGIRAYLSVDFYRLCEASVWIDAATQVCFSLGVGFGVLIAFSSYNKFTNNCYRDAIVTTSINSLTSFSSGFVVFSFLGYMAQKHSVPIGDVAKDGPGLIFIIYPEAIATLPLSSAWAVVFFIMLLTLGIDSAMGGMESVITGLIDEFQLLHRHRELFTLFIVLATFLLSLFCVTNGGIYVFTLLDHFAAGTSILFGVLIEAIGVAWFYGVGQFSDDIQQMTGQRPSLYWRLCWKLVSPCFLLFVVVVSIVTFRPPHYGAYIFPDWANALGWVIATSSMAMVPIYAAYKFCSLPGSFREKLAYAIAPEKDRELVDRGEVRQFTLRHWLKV
Sequence of 5-hydroxytryptamine receptor 4 (Cavia porcellus) (O70528 whole entry): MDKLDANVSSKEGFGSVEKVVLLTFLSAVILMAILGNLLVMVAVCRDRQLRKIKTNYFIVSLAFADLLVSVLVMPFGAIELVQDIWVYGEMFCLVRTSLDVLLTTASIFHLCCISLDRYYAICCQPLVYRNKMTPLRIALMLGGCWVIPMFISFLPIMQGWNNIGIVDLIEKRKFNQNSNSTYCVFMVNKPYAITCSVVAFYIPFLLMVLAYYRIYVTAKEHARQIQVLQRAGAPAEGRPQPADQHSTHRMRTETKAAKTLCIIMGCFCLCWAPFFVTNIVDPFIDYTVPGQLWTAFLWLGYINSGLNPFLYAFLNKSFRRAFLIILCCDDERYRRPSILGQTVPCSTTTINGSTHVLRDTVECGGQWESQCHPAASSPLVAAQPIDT
Sequence of 5-hydroxytryptamine receptor 1B (Rattus norvegicus) (P28564 whole entry): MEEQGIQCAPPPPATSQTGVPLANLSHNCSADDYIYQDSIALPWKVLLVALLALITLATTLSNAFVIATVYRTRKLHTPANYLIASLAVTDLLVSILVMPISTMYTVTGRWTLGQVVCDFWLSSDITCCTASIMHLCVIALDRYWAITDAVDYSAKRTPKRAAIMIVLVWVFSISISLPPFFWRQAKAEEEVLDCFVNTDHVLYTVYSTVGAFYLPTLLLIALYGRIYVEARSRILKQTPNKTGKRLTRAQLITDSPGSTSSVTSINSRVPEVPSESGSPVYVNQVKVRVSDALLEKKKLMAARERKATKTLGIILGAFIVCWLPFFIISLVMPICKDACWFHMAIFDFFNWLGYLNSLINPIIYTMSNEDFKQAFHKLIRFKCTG
Sequence of Androgen receptor (Rattus norvegicus) (P15207 whole entry S389L): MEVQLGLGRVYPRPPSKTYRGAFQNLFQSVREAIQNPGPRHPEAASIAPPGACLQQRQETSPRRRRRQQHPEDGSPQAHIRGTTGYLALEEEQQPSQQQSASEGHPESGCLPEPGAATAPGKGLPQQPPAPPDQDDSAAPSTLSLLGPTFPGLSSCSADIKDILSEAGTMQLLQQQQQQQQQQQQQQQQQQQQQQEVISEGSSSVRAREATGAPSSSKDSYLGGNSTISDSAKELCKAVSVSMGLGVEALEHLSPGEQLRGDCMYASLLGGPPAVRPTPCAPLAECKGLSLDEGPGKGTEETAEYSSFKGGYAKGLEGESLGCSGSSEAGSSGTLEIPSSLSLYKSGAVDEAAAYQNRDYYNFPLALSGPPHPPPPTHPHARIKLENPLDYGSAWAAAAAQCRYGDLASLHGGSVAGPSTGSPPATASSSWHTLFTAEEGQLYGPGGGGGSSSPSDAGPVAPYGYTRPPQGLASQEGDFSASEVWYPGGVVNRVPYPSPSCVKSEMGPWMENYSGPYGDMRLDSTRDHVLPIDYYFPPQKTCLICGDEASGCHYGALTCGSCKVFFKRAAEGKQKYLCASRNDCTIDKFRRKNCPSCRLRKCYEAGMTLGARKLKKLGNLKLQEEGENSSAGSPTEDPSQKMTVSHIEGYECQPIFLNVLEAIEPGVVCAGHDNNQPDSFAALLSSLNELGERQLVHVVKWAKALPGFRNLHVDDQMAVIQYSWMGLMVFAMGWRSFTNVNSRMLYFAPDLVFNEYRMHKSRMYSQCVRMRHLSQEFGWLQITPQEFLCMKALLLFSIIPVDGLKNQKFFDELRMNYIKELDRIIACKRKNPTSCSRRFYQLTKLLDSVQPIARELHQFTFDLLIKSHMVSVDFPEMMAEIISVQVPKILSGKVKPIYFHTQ
Sequence of 5-hydroxytryptamine receptor 2B (Homo sapiens) (P41595 whole entry): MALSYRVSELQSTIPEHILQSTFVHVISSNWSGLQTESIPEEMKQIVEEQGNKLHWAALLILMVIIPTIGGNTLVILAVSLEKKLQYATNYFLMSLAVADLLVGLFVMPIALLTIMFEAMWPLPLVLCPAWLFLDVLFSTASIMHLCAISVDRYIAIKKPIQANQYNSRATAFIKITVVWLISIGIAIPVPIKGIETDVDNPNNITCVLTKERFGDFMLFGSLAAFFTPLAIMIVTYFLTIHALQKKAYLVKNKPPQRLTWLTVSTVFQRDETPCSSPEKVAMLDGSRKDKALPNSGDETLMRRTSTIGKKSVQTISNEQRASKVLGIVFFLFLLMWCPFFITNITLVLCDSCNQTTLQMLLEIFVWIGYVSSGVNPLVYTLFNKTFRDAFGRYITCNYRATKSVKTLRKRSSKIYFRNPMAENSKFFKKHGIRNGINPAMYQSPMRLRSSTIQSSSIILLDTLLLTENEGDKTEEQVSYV
Sequence of Somatostatin receptor type 2 (Homo sapiens) (P30874 whole entry): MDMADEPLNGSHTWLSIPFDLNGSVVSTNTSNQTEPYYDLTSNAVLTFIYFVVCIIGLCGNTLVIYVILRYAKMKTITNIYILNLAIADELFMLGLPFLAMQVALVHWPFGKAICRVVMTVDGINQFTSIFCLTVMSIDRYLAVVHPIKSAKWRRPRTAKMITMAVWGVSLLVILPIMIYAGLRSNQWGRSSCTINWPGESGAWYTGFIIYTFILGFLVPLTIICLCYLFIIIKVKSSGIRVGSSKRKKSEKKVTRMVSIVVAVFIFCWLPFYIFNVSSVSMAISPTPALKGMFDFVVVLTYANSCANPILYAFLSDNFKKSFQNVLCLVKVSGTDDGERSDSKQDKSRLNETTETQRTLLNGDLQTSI
Sequence of Potassium voltage-gated channel subfamily A member 5 (P22460 whole entry): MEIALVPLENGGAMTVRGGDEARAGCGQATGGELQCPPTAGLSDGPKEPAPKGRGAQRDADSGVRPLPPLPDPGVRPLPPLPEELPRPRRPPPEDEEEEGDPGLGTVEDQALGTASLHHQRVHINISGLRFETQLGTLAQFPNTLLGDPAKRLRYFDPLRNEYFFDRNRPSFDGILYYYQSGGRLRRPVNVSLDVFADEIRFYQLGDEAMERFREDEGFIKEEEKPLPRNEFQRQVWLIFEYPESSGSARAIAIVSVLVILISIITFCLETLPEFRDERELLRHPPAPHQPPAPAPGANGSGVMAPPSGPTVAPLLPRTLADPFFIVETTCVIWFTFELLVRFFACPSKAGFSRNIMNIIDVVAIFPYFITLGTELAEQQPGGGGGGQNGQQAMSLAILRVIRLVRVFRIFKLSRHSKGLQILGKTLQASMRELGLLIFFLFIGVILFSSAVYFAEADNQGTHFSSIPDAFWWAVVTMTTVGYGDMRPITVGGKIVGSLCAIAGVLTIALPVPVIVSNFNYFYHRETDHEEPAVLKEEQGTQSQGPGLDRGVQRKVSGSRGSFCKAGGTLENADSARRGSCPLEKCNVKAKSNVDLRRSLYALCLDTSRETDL

For the molecule `COc1cccc2c1C(NC[C@]1(c3ccccc3)CC[C@H](O)CC1)=NS2(=O)=O`, the Activity in data set [1] is recorded as 13%; in data set [12] it was 66%; in [13], 19%; in [18], “Toxic”. Besides, in [2], the remaining at 10 min, 3 µM was 68%. Also, the inhibition in data set [3] is 5%; in data set [4], 2%; in [5], 18%; in data set [7], 4%; in [9] it was 2%; in data set [10] it was -4%. The inhibition is 8% in [11]; 4% in data set [14]; 17% in data set [15]; 13% in data set [16]; 42% in [17]. The pIC50 in [6] was 7.47. In addition, the half-life in [8] is 5.1 h.

As for `COc1cccc2c1C(NC[C@]1(c3ccccc3)CC[C@H](NC(=O)OC(C)C)CC1)=NS2(=O)=O`, the Activity was found to be 44% in data set [1], 68% in [12] and 17% in data set [13]. Further, the inhibition in [19] is -6%; in data set [20] it was -4%; in [3], 25%; in data set [4], 20%; in data set [5] it was 37%; in data set [21], 16%. The inhibition in data set [22] is -8%; in [7], -2%; in data set [23] it was 4%; in data set [9], 27%; in [10] it was 0%; in [11], 6%. The inhibition was 8% in [24]; 6% in data set [14]; 1% in data set [15]; -6% in [16]; 23% in data set [17]; 64% in data set [25]. Besides, the remaining at 10 min, 3 µM in data set [2] was 29%. In addition, in data set [6], the pIC50 is 7.28. In data set [8], this molecule had a half-life of 0.9 h.
